Rows were chosen to be rich in hits. Some 6.7% of all compounds tested hit in one or more screens of this group.
Beta apoptosis: beta cell apoptosis inhibition | protection from apoptosis, % (no concentration beside the values) | INS-1E cytokine-induced death, ATP luminescence, 48 h; percent of positive-control rescue, neutral wells zero | AID 435005 | 0.8% of 300,000 active;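 active = Every replicate reaches about 75%, or at least half do and their mean reaches it too, limit read from the data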;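 note: 0% = cytokine-treated negative control wells and 100% = positive control rescue; higher means more ATP so stronger rescue from cytokine killing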
CHOP inhibitor: inhibitors of CHOP induction in ER stress response. CHO-K1 CHOP-promoter luciferase, tunicamycin-induced, 15-18 h. inhibition, % at 10 µM. 3.8% of 220,000 active. AID 2732;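 active = compounds that reduced the stress-induced luciferase reporter signal by more than about 70% of percent inhibition, limit read from the data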;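 note: 0% = tunicamycin plus vehicle and 100% = wells without tunicamycin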
GRIN3A LBD mod: modulates the human NR3A ligand-binding domain; NR3A LBD differential scanning fluorimetry, Tm shift; 0% = protein alone, 100% = glycine-bound protein; Tm shift relative to glycine control, % at 25 µM; 2.5% of 340,000 active; AID 1259313;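 active = melting temperature shift of at least 10% of the positive control shift, at one fixed dose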
PREPL inhibitor: human PREPL enzyme inhibition. Q4J6C6. recombinant PREPL, fluorescence polarization activity-based probe. inhibition, % at 5.96 µM. 0.68% of 320,000 active. AID 2751; in the data active = inhibition above about 43%;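 note: 0% = enzyme with DMSO and 100% = wells lacking enzyme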
Target sequence (Q4J6C6 whole entry, looked up): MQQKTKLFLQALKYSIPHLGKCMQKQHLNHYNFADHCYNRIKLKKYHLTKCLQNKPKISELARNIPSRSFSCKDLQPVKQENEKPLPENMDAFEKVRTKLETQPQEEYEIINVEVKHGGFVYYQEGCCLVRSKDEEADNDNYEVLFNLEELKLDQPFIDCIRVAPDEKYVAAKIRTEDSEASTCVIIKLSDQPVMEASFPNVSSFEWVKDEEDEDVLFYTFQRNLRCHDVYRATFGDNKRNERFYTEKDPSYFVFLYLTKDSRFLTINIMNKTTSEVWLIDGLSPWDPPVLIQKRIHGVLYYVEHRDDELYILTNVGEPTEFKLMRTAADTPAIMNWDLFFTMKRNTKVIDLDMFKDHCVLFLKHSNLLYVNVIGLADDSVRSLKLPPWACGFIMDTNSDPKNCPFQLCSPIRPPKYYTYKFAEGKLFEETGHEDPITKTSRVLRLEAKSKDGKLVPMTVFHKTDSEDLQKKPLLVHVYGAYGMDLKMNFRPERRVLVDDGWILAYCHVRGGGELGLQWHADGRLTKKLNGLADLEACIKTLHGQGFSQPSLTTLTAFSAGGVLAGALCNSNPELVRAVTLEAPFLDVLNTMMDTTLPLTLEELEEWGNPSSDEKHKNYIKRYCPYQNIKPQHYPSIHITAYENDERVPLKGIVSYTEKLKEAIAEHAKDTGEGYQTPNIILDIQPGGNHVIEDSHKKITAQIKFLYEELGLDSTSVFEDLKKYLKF
T cruzi inh: blocks replication of Trypanosoma cruzi; 1.4% of 300,000 active; inhibition, % (concentration not given with the values); T. cruzi beta-gal in NIH3T3, luminescence, 90 h;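 active = mean inhibition across valid replicates above about 55%, limit read from the data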;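 note: signal also drops with host cell toxicity which is not excluded here; 0% = plate median of DMSO wells and 100% = zero luminescence signal; higher percent means less beta-gal luminescence so fewer parasites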
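System: NIH/3T3 fibroblasts plus reporter T. cruzi. Medium: DMEM plus 2% FBS. Probe or stimulus: 5000 reporter trypomastigotes per well. Compound: single 50 nL compound addition per well in DMSO. Incubation: co-culture of at least 90 h after 3 h attachment. Detection: GalScreen β-gal luminescence, detergent lysis, 60 min. Evaluation: parasite load inhibition, %.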
CSC inhib: blocks cancer stem cells; cancer stem cell-like cells viability, luminescence; inhibition, % at 7.5 µM; 1.1% of 300,000 active; AID 2717; in the data active = inhibition above about 75%; tested in HMLE shEcad cells
An asterisk follows results filed as active; u = inconclusive; x = not tested or not shown.

SMILES	Beta apoptosis	CHOP inhibitor	GRIN3A LBD mod	PREPL inhibitor	T cruzi inh	CSC inhib
CC1CCC(C(C)C)C(=O)/C1=C/c1ccc(N)cc1 (centres undefined)	3	17	-1	12	2	43
O=c1[nH]c(=S)n(C2CCCCC2)c(O)c1C=NCCN1CCOCC1	-8	14	1	4	-9	-11
Cc1nnc(NC(=O)CSc2nnc(Cc3cccn3C)n2CCc2ccccc2)s1	-3	58	-5	4	-4	-10
COc1ccc(-c2csc(NC(=S)NC(=O)c3ccco3)n2)cc1Br	13	x	-3	3	-8	72
COc1ccc(C(C(=O)NC(C)(C)C)N(C(=O)CCC(=O)Nc2cc(C)on2)c2c(C)cccc2C)cc1 (centres undefined)	-6	x	1	2	-3	x
CCC1(C)OC(=O)NN(c2ccc(C)cc2)C1(C)O (centres undefined)	3	0	-1	0	-12	2
N#C/C(=N\Nc1ccc(Cl)c(Cl)c1)C(=O)C1CC1	52	18	12*	4	-13	70
Cc1nc2ccccc2c(=O)n1NC(=O)c1cccc([N+](=O)[O-])c1	-1	4	-1	-7	9	-12
C=CCOc1ccc(CN(C)C(=O)CNC(=O)c2ccc(-c3ccccc3)cc2)cc1	x	x	-6	7	u	1
COc1cc(NCc2ccccc2O)c2ncccc2c1	x	-11	1	x	-7	x
Cc1ccc(NP(=O)(c2ccc(N(C)C)cc2NC(=O)c2cccs2)N2CCOCC2)cc1Cl (centres undefined)	13	4	-5	14	61*	-6
CCOCCCn1c(SC(C)C(=O)NCC2CCCO2)nc2sc(C)c(C)c2c1=O (centres undefined)	1	x	-2	2	x	x
COc1ccc(N2CCN(C(=O)CSc3ncnc4scc(-c5ccc(C)cc5)c34)CC2)cc1	5	x	-1	3	76*	3
CCCCCCOc1ccc(/C(C)=N/NC2=NCCN2)cc1	47	x	-3	8	51	100*
CCCOc1ccc(OCCCCNC(C)CC)cc1 (centres undefined)	x	44	2	-4	22	-2
O=C(Cc1ccccc1)Nc1ccc(C(=O)NCC2COc3ccccc3O2)cc1 (centres undefined)	17	31	22*	-58	4	-6
O=C(OCC(=O)N1CCC(c2ccccc2)=N1)c1ccc([N+](=O)[O-])s1	3	x	5	6	55*	-9
Cc1[nH]n2c(=O)c3c(nc2c1-c1ccc(F)cc1)CCCC3	x	-4	1	5	74*	6
O=C(N/N=C/c1cn(-c2cccs2)nc1-c1ccccc1)c1ccccc1Cl	5	20	14*	-14	16	-7
COc1cc(Cl)c(NS(=O)(=O)c2ccc(-c3ccc(=O)[nH]n3)o2)c(OC)c1	-2	x	16*	4	-5	-9
Oc1ccc(Cl)c2cccnc12	x	x	-1	x	x	x
O=C(COc1cccc2ccccc12)N/N=C/c1ccccc1OCc1ccc(C(=O)O)cc1	-6	-14	-1	-40	-18	-12
Cc1c(C(=O)N/N=C/C(C)C)[nH]c2c([N+](=O)[O-])cccc12	-7	5	-21	-3	-27	x
COCC(C)NC(=O)c1cc2cccc([N+](=O)[O-])c2[nH]1 (centres undefined)	-8	12	0	14	-20	-9
Cc1[nH]c2c(C)cccc2c1CCNS(=O)(=O)c1cccc([N+](=O)[O-])c1	2	-3	30*	8	8	-7
SMILES	Beta apoptosis	CHOP inhibitor	GRIN3A LBD mod	PREPL inhibitor	T cruzi inh	CSC inhib
O=C(Nc1ccnn1C1CCN(Cc2ccccc2OC(F)F)CC1)c1cccnc1	-1	x	0	5	6	-6
O=c1[nH]c2ccc(Cl)cc2c(-c2ccccc2)c1N1CCN(c2ccccn2)CC1	-7	71*	-23	12	49	40
O=C(O)c1[nH]c2ccccc2c1C(c1cc(Br)ccc1O)c1c(C(=O)O)[nH]c2ccccc12	3	x	11*	12	1	10
Cc1ccc2nc(-c3ccccn3)c(Nc3ccccc3C)n2c1	101*	77*	2	28	62*	u
CCC(C(=O)Nc1cccc(C(=O)O)c1C)c1ccccc1 (centres undefined)	-8	-1	-1	-5	-12	-14
Cc1ccc(C(=O)Nc2cc(Cl)ccc2N2CCCCC2)s1	-2	21	22*	-1	32	20
O=C(CSc1nnc(-c2ccc(F)cc2)c2ccccc12)Nc1cccc(Cl)c1	0	38	2	-3	60*	-8
COc1ccc(C(CNC(=O)c2oc3ccc(Br)cc3c2C)N2CCCCC2)cc1 (centres undefined)	-11	78*	1	14	55*	-3
CC(=NNC(=O)c1ccncc1)c1cccc(Br)c1	x	x	0	x	x	x
O=C(NCc1cccnc1)c1ccc(COc2ccccc2Br)cc1	19	44	0	-22	12	29
COc1ccc(/C=C2\CCc3ccccc3C2=O)cc1OC	4	-6	0	21	-19	x
CC(C)(C)C(=O)Nc1cc(S(=O)(=O)Nc2ccc(Cl)cc2)ccc1Cl	-3	75*	0	-7	-7	x
COc1ccc(NC(=O)CC2C(=O)N(Cc3ccccc3)C(=S)N2CCN2CCOCC2)cc1 (centres undefined)	-8	5	-2	9	7	10
COc1ccc(C)cc1NC(=O)C(NCC1CCCO1)c1ccccc1 (centres undefined)	-8	0	15*	2	11	-16
Cc1ccc(S(=O)(=O)N2CCCC2C(=O)Nc2nc3ccccc3s2)cc1 (centres undefined)	x	23	-1	-3	12	x
Cc1nc(-c2ccncc2)sc1C(=O)Nc1ccc(Cl)cc1	7	8	-4	16	3	15
CCCCCCSc1ccc([C@H]2N[C@@](CC(C)C)(C(=O)OC)[C@H]3C(=O)N(CC)C(=O)[C@@H]23)cc1	60	x	-2	7	-12	44
FC(F)(F)c1cccc(NC(=S)NCc2ccc(Cl)cc2)c1	18	95*	20*	-28	46	59
COCCn1c(SCc2cccc(F)c2)nc2cc(C(=O)OC)ccc2c1=O	3	x	-1	x	-12	-3
O=C(c1ccc(Cl)cc1)C1CCCN(Cc2cccn2-c2cccnc2)C1 (centres undefined)	-15	45	0	-49	58*	-8
Cc1nnc(SCC(=O)Nc2cc(-c3cc(C)c(C)cc3C)nn2-c2ccccc2)s1	-6	42	-3	-2	28	-10
COc1cc(C#Cc2c(-c3cncn3C)n(C)c3ccc(-c4ccc(OC)nc4)cc23)cc(OC)c1	18	x	-8	25	x	84*
Nc1cc2c(cc1Br)-c1ccc(F)cc1C2O (centres undefined)	x	x	18*	x	x	x
CCc1nnc(NC(=O)CSc2nc(-c3ccccc3)nc3ccccc23)s1	-1	90*	0	-4	-13	7

Screens from PubChem.
